Results reported in ChEMBL document CHEMBL1154417, “In vitro antiviral activity of the novel, tyrosyl-based human immunodeficiency virus (HIV) type 1 protease inhibitor brecanavir (GW640385) in combination with other antiretrovirals and against a panel of protease inhibitor-resistant HIV” (Antimicrob Agents Chemother, 2007).
Active and inactive are the calls of the source. The calls are words filed in the database; no cut-off is given here.

Columns and labels:
[1] = test system: Human immunodeficiency virus 1; assay: Ratio of EC50 for HIV1 drug resistant mutant isolates from protease inhibitor treated HIV patient to EC50 for drug sensitive HIV1 NL4-3; format: functional
In short: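 Recombinant virus assay with clinical isolates from PI-experienced patients (94 isolates). Fold change is the EC50 against each isolate over the EC50 against reference wild-type HIV-1 NL4-3.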

Protease [2] = target: T1, Protease (Human immunodeficiency virus 1, UniProt Q9YQ12); assay: Inhibition of HIV1 protease
In short: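 Ki derived either from a continuous fluorescence activity assay of HIV-1 protease or from the ratio of the dissociation first-order rate constant to the bimolecular association rate constant for enzyme–inhibitor binding.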

[3] = test system: Human immunodeficiency virus 1; assay: Antiviral activity against HIV1 BaL in human PBMC assessed as blockade of reverse transcriptase activity; format: functional, organism-based; conditions: Human immunodeficiency virus 1, BaL
In short: (§1)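 PHA-stimulated PBMCs, 8 × 10^6 cells/ml in RPMI with 20% FBS and 10% IL-2, preincubated 1 h at 37°C with compound serially diluted fourfold. Then infected with virus premixed with compound (IIIB for line 2, Ba-L for line 3). After 7 days, RT activity measured in supernatant. EC50 from mean percent inhibition; n = 3 for IIIB, 8 for Ba-L.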

[4] = test system: Human immunodeficiency virus 1; assay: Antiviral activity against HIV1 NL4-3; format: functional, organism-based; conditions: Human immunodeficiency virus 1, NL4-3
[5] = test system: Human immunodeficiency virus 1; assay: Antiviral activity against HIV1 drug resistant mutant isolates from protease inhibitor treated HIV patient; format: functional, organism-based
Protease [6] = target: T1, Protease; assay: Inhibition of HIV1 protease by fluorescent peptide substrate based assay
In short: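 HIV-1 protease Ki from a continuous fluorescence activity assay using a fluorescent peptide substrate. Alternatively, Ki was calculated from the association and dissociation rate constants of the enzyme-inhibitor complex.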

[7] = test system: Human immunodeficiency virus 1; assay: Antiviral activity against HIV1 HXB2 in human MT4 cells assessed as inhibition of viral-induced viral cytopathic effect in presence of 10% fetal bovine serum and 40% human serum by MTS assay; format: functional, organism-based; conditions: Human immunodeficiency virus 1, HXB2, MT4
In short: (§2)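 MT-4 cells batch-infected with HIV-1 HXB2 at MOI 0.0001 for 1 h at 37°C. Cells then plated at 4 × 10^4 per well onto serially diluted compound in medium containing 10% or 40% FBS, or 10–40% human serum. After 5 days, EC50 from MTS viability.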

[8] = test system: Human immunodeficiency virus 1; assay: Antiviral activity against HIV1 HXB2 in human MT4 cells assessed as inhibition of viral-induced viral cytopathic effect in presence of 10% fetal bovine serum and 30% human serum by MTS assay; format: functional, organism-based; conditions: Human immunodeficiency virus 1, HXB2, MT4; in short: as §2
[9] = test system: Human immunodeficiency virus 1; assay: Antiviral activity against HIV1 HXB2 in human MT4 cells assessed as inhibition of viral-induced viral cytopathic effect in presence of 10% fetal bovine serum and 20% human serum by MTS assay; format: functional, organism-based; conditions: Human immunodeficiency virus 1, HXB2, MT4; in short: as §2
[10] = test system: Human immunodeficiency virus 1; assay: Antiviral activity against HIV1 HXB2 in human MT4 cells assessed as inhibition of viral-induced viral cytopathic effect in presence of 10% fetal bovine serum by MTS assay; format: functional, organism-based; conditions: Human immunodeficiency virus 1, HXB2, MT4; in short: as §2
[11] = test system: Human immunodeficiency virus 1; assay: Antiviral activity against HIV1 HXB2 in human MT4 cells assessed as inhibition of viral-induced viral cytopathic effect in presence of 10% fetal bovine serum and 10% human serum by MTS assay; format: functional, organism-based; conditions: Human immunodeficiency virus 1, HXB2, MT4; in short: as §2
[12] = test system: Human immunodeficiency virus 1; assay: Antiviral activity against HIV1 HXB2 in human MT4 cells assessed as inhibition of viral-induced viral cytopathic effect in presence of 40% fetal bovine serum by MTS assay; format: functional, organism-based; conditions: Human immunodeficiency virus 1, HXB2, MT4; in short: as §2
[13] = test system: Human immunodeficiency virus 1; assay: Ratio of EC50 for HIV1 HXB2 in presence of 10% human serum to EC50 for HIV1 HXB2 in presence of 10% fetal bovine serum; format: functional; in short: as §2
[14] = test system: Human immunodeficiency virus 1; assay: Ratio of EC50 for HIV1 HXB2 in presence of 40% human serum to EC50 for HIV1 HXB2 in presence of 10% fetal bovine serum; format: functional; in short: as §2
[15] = test system: Human immunodeficiency virus 1; assay: Ratio of EC50 for HIV1 HXB2 in presence of 20% human serum to EC50 for HIV1 HXB2 in presence of 10% fetal bovine serum; format: functional; in short: as §2
[16] = test system: Human immunodeficiency virus 1; assay: Ratio of EC50 for HIV1 HXB2 in presence of 30% human serum to EC50 for HIV1 HXB2 in presence of 10% fetal bovine serum; format: functional; in short: as §2
[17] = test system: Human immunodeficiency virus 1; assay: Ratio of EC50 for HIV1 HXB2 in presence of 40 mg/ml HSA and 1 mg/ml alpha1-acid glycoprotein to EC50 for HIV1 HXB2; format: functional
In short: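 Same MT-4/HXB2 batch-infection format (MOI 0.0001, 1 h, 4 × 10^4 cells/well, 5-day MTS read-out), run with 40 mg/ml human serum albumin plus 1 mg/ml α1-acid glycoprotein.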

[18] = test system: Human immunodeficiency virus 1; assay: Ratio of EC50 for HIV1 HXB2 in presence of 40% fetal bovine serum to EC50 for HIV1 HXB2 in presence of 10% fetal bovine serum; format: functional; in short: as §2
[19] = Cytotoxicity against human U937 cells; format: cell-based, U-937
[20] = test system: Human immunodeficiency virus 1; assay: Antiviral activity against HIV1 HXB2 in human MT4 cells assessed as inhibition of viral-induced viral cytopathic effect by MTS assay; format: functional, organism-based; conditions: Human immunodeficiency virus 1, HXB2, MT4; in short: as §2
[21] = test system: Human immunodeficiency virus 1; assay: Antiviral activity against HIV1 HXB2 in human HeLa cells up to 50 uM by HeLa-CD4 MAGI assay; format: functional, organism-based
In short: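 HeLa-CD4-LTR-β-gal cells grown in DMEM with 10% FBS and infected with HIV-1 HXB2 for a single round of infection. Read-out is β-galactosidase activity. Tested up to the solubility limit (about 50 μM). EC50 from 2 determinations.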

[22] = Selectivity index, ratio of CCIC50 for human MT4 cells to IC50 for HIV1 3B; format: functional
[23] = Cytotoxicity against human IM9 cells; format: cell-based, IM-9; conditions: read-out: CCIC50
In short: (§3)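 Uninfected B- and T-cell lines were exposed to serially diluted compound up to a highest concentration of 25 μM. The cell culture 50% inhibitory concentration (CCIC50) was determined.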

[24] = test system: Human immunodeficiency virus 1; assay: Antiviral activity against HIV1 HXB2 in human HeLa cells by HeLa-CD4 MAGI assay; format: functional, organism-based; conditions: Human immunodeficiency virus 1, HXB2, HeLa
In short: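 HeLa-CD4-LTR-β-gal cells kept in DMEM with 10% FBS and infected with HIV-1 HXB2 in a single-round assay. Read-out is β-galactosidase activity; n = 2; tested up to about 50 μM, the solubility limit.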

[25] = Cytotoxicity against human MOLT4 cells; format: cell-based, MOLT-4; conditions: read-out: CCIC50; in short: as §3
[26] = Protein binding in human plasma; format: ADME, cell-free; conditions: read-out: PPB (converted)
[27] = test system: Human immunodeficiency virus 1; assay: Antiviral activity against HIV1 3B in human MT4 cells assessed as inhibition of viral-induced viral cytopathic effect by MTS assay; format: functional, organism-based; conditions: Human immunodeficiency virus 1, 3B
In short: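 MT-4 cells in RPMI 1640 with 20% FBS, 20% IL-2 and gentamicin, 5 × 10^5 cells/ml, infected with HIV-1 IIIB at 100 TCID50 per well for 1 h at 37°C. Cells diluted sixfold onto serially diluted compound and incubated 5 days. Cytopathic effect read by MTS staining at OD 492 nm. EC50 by Hill-equation curve fit; n = 8.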

[28] = Cytotoxicity against human MT4 cells; format: cell-based; conditions: read-out: CCIC50
In short: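 Mock-infected MT-4 cells run in parallel with the HIV-1 IIIB antiviral assay, in RPMI 1640 with FBS, IL-2 and gentamicin. Incubated 5 days at 37°C, 5% CO2, then MTS viability read at OD 492 nm. Highest concentration tested 25 μM. Reported as CCIC50.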

[29] = test system: Human immunodeficiency virus 1; assay: Antiviral activity against HIV1 3B in human PBMC assessed as blockade of reverse transcriptase activity; format: functional, organism-based; conditions: Human immunodeficiency virus 1, 3B; in short: as §1

T1 sequence (Q9YQ12 whole entry): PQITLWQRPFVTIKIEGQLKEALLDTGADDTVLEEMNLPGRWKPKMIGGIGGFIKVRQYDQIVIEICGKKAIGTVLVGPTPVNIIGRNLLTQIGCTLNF

Row | Structure (SMILES) | Ratio EC50 [1] | EC50 [3] | EC50 [4] | EC50 [5] | EC50 [7] | EC50 [8] | EC50 [9] | EC50 [10] | EC50 [11] | further results
1 | CC(C)CN(C[C@@H](O)[C@H](Cc1ccccc1)NC(=O)O[C@H]1CCOC1)S(=O)(=O)c1ccc(N)cc1 | 13.7 | 57 nM | 15.3 nM | 190 nM |  |  |  |  |  | Ki (Protease [2]): 0.036 nM; Ki (Protease [6]): 0.057 nM
2 | CC(C)CN(C[C@@H](O)[C@H](Cc1ccccc1)NC(=O)O[C@H]1CO[C@H]2OCC[C@H]21)S(=O)(=O)c1ccc(N)cc1 |  | 2.8 nM | 0.78 nM | 4.6 nM | 22 nM | 19 nM | 15 nM | 5.6 nM | 11 nM | EC50 [12]: 11 nM
3 | CCC[C@@]1(CCc2ccccc2)CC(O)=C([C@H](CC)c2cccc(NS(=O)(=O)c3ccc(C(F)(F)F)cn3)c2)C(=O)O1 | 2.4 | 304 nM | 76.2 nM | 190 nM | 660 nM | 580 nM | 507 nM | 40.9 nM | 310 nM | Ratio EC50 [13]: 7.7; Ratio EC50 [14]: 16; Ratio EC50 [15]: 12.4; Ratio EC50 [16]: 14.1; Ki (Protease [6]): 0.008 nM
4 | CC(C)(C)NC(=O)[C@@H]1CN(Cc2cccnc2)CCN1C[C@@H](O)C[C@@H](Cc1ccccc1)C(=O)N[C@H]1c2ccccc2C[C@H]1O.O | 26 |  | 9.8 nM | 220 nM |  |  |  |  |  | 
5 | Cc1c(O)cccc1C(=O)N[C@@H](CSc1ccccc1)[C@H](O)CN1C[C@H]2CCCC[C@H]2C[C@H]1C(=O)NC(C)(C)C |  | 36 nM |  |  |  |  |  |  |  | 
6 | COC(=O)N[C@H](C(=O)N[C@@H](Cc1ccccc1)[C@@H](O)CN(Cc1ccc(-c2ccccn2)cc1)NC(=O)[C@@H](NC(=O)OC)C(C)(C)C)C(C)(C)C [ATAZANAVIR] | 26 | 4.4 nM | 1.7 nM | 47 nM |  |  |  |  |  | 
7 | Cc1nc(COc2ccc(C[C@H](NC(=O)O[C@H]3CO[C@H]4OCC[C@H]43)[C@H](O)CN(CC(C)C)S(=O)(=O)c3ccc4c(c3)OCO4)cc2)cs1 [BRECANAVIR] | 6.6 | 0.42 nM | 0.18 nM | 0.88 nM | 3.8 nM | 2.6 nM | 2.2 nM | 0.7 nM | 1.4 nM | Ratio EC50 [13]: 1.9; Ratio EC50 [17]: 8.2; Ratio EC50 [18]: 1.6; CC50 [19]: > 25000 nM; EC50 [20]: 0.53 nM; Activity [21]: inactive; Ratio [22]: >55000; Ratio EC50 [14]: 5.2; Ratio EC50 [15]: 2.2; CC50 [23]: > 25000 nM; EC50 [24]: > 90000 nM; CC50 [25]: > 25000 nM; fraction unbound [26]: 0.02; EC50 [27]: 0.44 nM; CC50 [28]: > 25000 nM; EC50 [29]: 0.2 nM; Ratio EC50 [16]: 3.6; EC50 [12]: 1.1 nM
8 | Cc1cccc(C)c1OCC(=O)N[C@@H](Cc1ccccc1)[C@@H](O)C[C@H](Cc1ccccc1)NC(=O)[C@H](C(C)C)N1CCCNC1=O [LOPINAVIR] | 43 |  | 4.4 nM | 230 nM |  |  |  |  |  | 
